For data set [1], the system named is Staphylococcus aureus. In words: Antimicrobial activity against Staphylococcus aureus ATCC 25923 assessed as growth inhibition of planktonic forms incubated for 24 hrs. The class given is organism-based. Particulars: in vitro. The gist of the method: (§1)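 Broth microdilution in tryptic soy broth. Two-fold series 100 to 0.75 μg/mL made from a 1 mg/mL stock in 0.9% NaCl. Inoculum ~10⁶ cfu/mL taken from a 24 h culture, 37 °C 24 h.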

Data set [2] deals with Staphylococcus aureus. In words: Antimicrobial activity against Staphylococcus aureus ATCC 6538 assessed as growth inhibition of planktonic forms incubated for 24 hrs. It is filed as organism-based. Particulars: in vitro. Summed up:
as §1

Data set [3] has as its system Staphylococcus epidermidis. The experiment in a line: Antimicrobial activity against Staphylococcus epidermidis ATCC 12228 assessed as growth inhibition of planktonic forms incubated for 24 hrs. As to conditions: in vitro. It is filed as organism-based. Summed up: as §1
In data set [4] the test system is Pseudomonas aeruginosa. The experiment in a line: Antimicrobial activity against Pseudomonas aeruginosa ATCC 15442 assessed as growth inhibition of planktonic forms incubated for 24 hrs. It is filed as organism-based. As to conditions: in vitro. The gist of the method:
as §1

Data set [5] concerns Escherichia coli. In words: Antimicrobial activity against Escherichia coli ATCC 25922 assessed as growth inhibition of planktonic forms incubated for 24 hrs. The class given is organism-based. Particulars: in vitro. The gist of the method: as §1
Data set [6] relates to Staphylococcus aureus. The experiment in a line: Antibiofilm activity against Staphylococcus aureus ATCC 25923 incubated for 24 hrs by crystal violet-staining based assay. The class given is functional. The gist of the method: (§2)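 Biofilm prevention: 0.5 McFarland inoculum (2.5 µL) in 100 µL TSB with 2% w/v glucose, compound present from the start over 100–0.1 µg/mL, 37 °C 24 h. Washed with PBS, stained 0.1% w/v crystal violet 30 min, eluted with 33% v/v acetic acid, read at 570 nm. BIC50 (50% inhibition versus untreated control) derived by linear regression; triplicate, repeated at least twice.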

Data set [7] has as its system Staphylococcus aureus. In words: Antibiofilm activity against Staphylococcus aureus ATCC 6538 incubated for 24 hrs by crystal violet-staining based assay. The class given is functional. The gist of the method:
as §2

The test system of data set [8] is Staphylococcus epidermidis. The experiment in a line: Antibiofilm activity against Staphylococcus epidermidis ATCC 12228 incubated for 24 hrs by crystal violet-staining based assay. The class given is functional. The gist of the method: as §2
For data set [9], the system named is Staphylococcus aureus. In words: Antibiofilm activity against 24 hrs preformed biofilm of Staphylococcus aureus ATCC 25923 assessed as dispersion of bacteria incubated for 24 hrs by crystal violet-staining based assay. It is filed as functional, organism-based. Particulars: ATCC 25923, 24 h. Summed up: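 Preformed biofilm: 0.5 McFarland suspension (2.5 µl) grown 24 h in TSB with 2% w/v glucose. Wells washed twice with PBS and refilled with fresh TSB, then compound added at graded concentrations starting at or above the planktonic MIC. Incubated a further 24 h at 37 °C, washed, heat-fixed 60 °C 1 h, 0.1% crystal violet 30 min, dye solubilized, A540. Percent inhibition versus untreated growth control; triplicate, repeated at least twice.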

The subject of another data set is Bacteria. In words: Inhibition of recombinant bacterial SrtA at 100 uM using 5-FAM/QXL 520 Sortase as substrate preincubated for 10 mins followed by substrate addition and measured every 5 mins for 60 mins by fluorescence assay. Summed up:
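FRET kit assay: 2.5 µg/ml recombinant SrtA, 4 µM fluorescent peptide substrate, compound at 100 µM in 1% DMSO. Compound and enzyme added first, then substrate. Fluorescence (Ex/Em 490/520 nm) recorded every 5 min for 60 min. Substrate without enzyme served as negative control and 4-(hydroxymercuri)benzoic acid as positive control.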

In data set [10] the test system is Pseudomonas aeruginosa. The experiment in a line: Antibiofilm activity against Pseudomonas aeruginosa ATCC 15442 assessed as inhibition of biofilm formation at 100 ug/ml incubated for 24 hrs by crystal violet-staining based assay. The class given is functional. Particulars: ATCC 15442, 24 h.
Data set [11] has as its system Escherichia coli. The experiment in a line: Antibiofilm activity against Escherichia coli ATCC 25922 assessed as inhibition of biofilm formation at 100 ug/ml incubated for 24 hrs by crystal violet-staining based assay. It is filed as functional. As to conditions: ATCC 25922, 24 h.

Activity calls are given as the source filed them. The calls are words filed in the database; no cut-off is given here.

As to `Br.COc1ccc(OC)c(-c2cn3nc(-c4c[nH]c5ccccc45)sc3n2)c1`, the MIC (in the data set on Staphylococcus aureus [1]; with Staphylococcus aureus [2]; in data set [3]; with Pseudomonas aeruginosa [4]; in the data set with Escherichia coli [5]) was more than 100 µg/mL in each case. Besides, the MBIC50 in the data set on Staphylococcus aureus [6] came out at 1.2 µM; in the data set on Staphylococcus aureus [7] it was 18.5 µM; in [8], 29.9 µM. The same compound gave an MBIC90 in the data set on Staphylococcus aureus [6] of 36.5 µg/mL. The inhibition entry (with Staphylococcus aureus [6]; with Staphylococcus aureus [7]; in data set [8]) was “Dose-dependent effect” in each case. The IC50 – broadly, the point on the concentration scale where inhibition reaches its midpoint – in the data set with Staphylococcus aureus [9] was 142 µg/mL. In addition, in the data set on Bacteria, the inhibition (usually the change of the read-out against control, counted positive when it falls) was “inactive”. For the same compound, the inhibition at 100 µg/mL in the data set with Pseudomonas aeruginosa [10] and with Escherichia coli [11] was less than 15% throughout.

The values are drawn from ChEMBL document CHEMBL4339190, “2,6-Disubstituted imidazo[2,1-b][1,3,4]thiadiazole derivatives as potent staphylococcal biofilm inhibitors” (Eur J Med Chem, 2019).
